Data set [1] relates to P388. In words: Induction of H+/Na+ exchange activity in BCECF-loaded mouse P388 cells assessed as change in intracellular pH at 125 nM measured for 1.5 hrs by spectrofluorometric analysis. It is filed as functional, cell-based. The essentials:
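P388 mouse leukemia cells loaded with BCECF-AM, which intracellular esterases hydrolyse to trapped BCECF. Cells were suspended in pH 7.8 MOPS buffer with 130 mM NaCl to impose a Na+ gradient. Peptides added at 0 s at 125 nM; exposure 1.5 h. Fluorescence was converted to intracellular pH using a nigericin calibration curve.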

Data set [2] is described as follows: Induction of H+/Na+ exchange activity in pyranine-encapsulated large unilamellar vesicle of egg yolk phosphatidylcholine/cholesterol at 10 uM administered 60 secs measured for 10 mins by spectrofluorometric analysis. It is filed as physicochemical. The settings on record: 125 nM, in the assay text read “at 125 nM” for “at 10 uM”. Summed up: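 Liposomes of EYPC/cholesterol 2:1 carrying encapsulated pyranine, prepared in HEPES buffer with 200 mM NaCl. pH gradient: 6.5 inside, 7.5 outside. Peptides added at 60 s. H+/Na+ exchange followed as pH-dependent pyranine fluorescence increase, normalized to maximal exchange induced by Triton X-100.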

The subject of data set [3] is P388. In words: Cytotoxicity against mouse P388 cells assessed as cell viability after 92 hrs by XTT assay. The note with it: P388, 92 h. Format: functional, cell-based. (In general: Tetrazolium assays rely on reduction of a dye to a coloured formazan, in cell work by metabolically active cells.)

Calls of active or inactive are those of the source. The rule behind the calls is not given here.

By IC50 is commonly meant the point on the concentration scale where inhibition reaches its midpoint.

For the compound `CC[C@H](C)[C@H](NC(=O)[C@@H](CC(=O)NC)NC(=O)CNC(=O)[C@H](NC(=O)[C@@H](NC(=O)[C@@H](CC(=O)NC)NC(=O)[C@@H](NC(=O)[C@@H](CC(=O)NC)NC(=O)CNC(=O)CNC(=O)[C@H](C)NC(=O)[C@H](NC(=O)[C@H](CCC(=O)NC)NC(=O)[C@@H](CC(=O)NC)NC(=O)[C@@H](NC(=O)CNC(=O)[C@H](C)NC(=O)CNC(=O)[C@@H](NC(=O)[C@@H](CC(=O)NC)NC(=O)[C@H](C)NC(=O)[C@H](NC(=O)[C@H](C)N)C(C)(C)C)C(C)(C)O)C(C)(C)C)C(C)(C)O)[C@@H](C)CC)C(C)(C)C)C(C)(C)O)C(=O)N[C@H](CC(=O)NC)C(=O)N[C@H](C(=O)N[C@H](CC(=O)NC)C(=O)N[C@@H](C)C(=O)N[C@H](CC(=O)NC)C(=O)N[C@H](C(=O)N[C@H](CO)C(=O)N[C@H](C(=O)N[C@H](CC(N)=O)C(=O)N[C@@H](Cc1cn(CCNS(=O)(=O)c2cccc3c(N(C)C)cccc23)nn1)C(=O)N[C@H](CC(N)=O)C(=O)N[C@@H](CCC(N)=O)C(=O)N[C@@H](C(=O)N[C@H](C(=O)O)[C@@H](C)O)[C@H](C)O)C(C)C)C(C)C)C(C)C`, the outcome in data set [1] was inactive. The Activity result in data set [2] was “Not Active”. Further, the 50% inhibitory concentration (IC50) in data set [3] turned out to be 3.7 nM.

As for `CC[C@H](C)[C@H](NC(=O)[C@@H](CC(=O)NC)NC(=O)CNC(=O)[C@H](NC(=O)[C@@H](NC(=O)[C@@H](CC(=O)NC)NC(=O)[C@@H](NC(=O)[C@@H](CC(=O)NC)NC(=O)CNC(=O)CNC(=O)[C@H](C)NC(=O)[C@H](NC(=O)[C@H](CCC(=O)NC)NC(=O)[C@@H](CC(=O)NC)NC(=O)[C@@H](NC(=O)CNC(=O)[C@H](C)NC(=O)CNC(=O)[C@@H](NC(=O)[C@@H](CC(=O)NC)NC(=O)[C@H](C)NC(=O)[C@H](N)C(C)(C)C)C(C)(C)O)C(C)(C)C)C(C)(C)O)[C@@H](C)CC)C(C)(C)C)C(C)(C)O)C(=O)N[C@H](CC(=O)NC)C(=O)N[C@H](C(=O)N[C@H](CC(=O)NC)C(=O)N[C@@H](C)C(=O)N[C@H](CC(=O)NC)C(=O)N[C@H](C(=O)N[C@H](CO)C(=O)N[C@H](C(=O)N[C@H](CC(N)=O)C(=O)N[C@@H](Cc1cn(CCNS(=O)(=O)c2cccc3c(N(C)C)cccc23)nn1)C(=O)N[C@H](CC(N)=O)C(=O)N[C@@H](CCC(N)=O)C(=O)N[C@@H](C(=O)N[C@H](C(=O)O)[C@@H](C)O)[C@H](C)O)C(C)C)C(C)C)C(C)C`, in data set [3], the IC50 was found to be 81 nM.

For the compound `CC[C@H](C)[C@H](NC(=O)[C@@H](CC(=O)NC)NC(=O)CNC(=O)[C@H](NC(=O)[C@@H](NC(=O)[C@@H](CC(=O)NC)NC(=O)[C@@H](NC(=O)[C@@H](CC(=O)NC)NC(=O)CNC(=O)CNC(=O)[C@H](C)NC(=O)[C@H](NC(=O)[C@H](CCC(=O)NC)NC(=O)[C@@H](CC(=O)NC)NC(=O)[C@@H](NC(=O)CNC(=O)[C@H](C)NC(=O)CNC(=O)[C@@H](NC(=O)[C@@H](CC(=O)NC)NC(=O)[C@H](C)N)C(C)(C)O)C(C)(C)C)C(C)(C)O)[C@@H](C)CC)C(C)(C)C)C(C)(C)O)C(=O)N[C@H](CC(=O)NC)C(=O)N[C@H](C(=O)N[C@H](CC(=O)NC)C(=O)N[C@@H](C)C(=O)N[C@H](CC(=O)NC)C(=O)N[C@H](C(=O)N[C@H](CO)C(=O)N[C@H](C(=O)N[C@H](CC(N)=O)C(=O)N[C@@H](Cc1cn(CCNS(=O)(=O)c2cccc3c(N(C)C)cccc23)nn1)C(=O)N[C@H](CC(N)=O)C(=O)N[C@@H](CCC(N)=O)C(=O)N[C@@H](C(=O)N[C@H](C(=O)O)[C@@H](C)O)[C@H](C)O)C(C)C)C(C)C)C(C)C`, in data set [3], the half-inhibitory concentration (IC50) stood at 100 nM.
